Rows were chosen to be rich in hits. Some 2% of all compounds tested hit in one or more screens of this group.
Fh CTSL1 inh: blocks F. hepatica cathepsin L1 in PFM18AAP counter-screen | recombinant F. hepatica cathepsin L1, Z-Leu-Arg-MCA fluorescence | inhibition, % at 5.96 µM | 0.49% of 300,000 active | AID 1906;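 active = inhibition above the mean of all tested compounds plus 3 SD, set per screening campaign, cut at about 17% in these data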;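 also: 0% = plate median of test compound wells and 100% = 1 µM Z-Phe-Ala-diazomethylketone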
PP5 inh: blocks human protein phosphatase 5 activity; P53041; purified PP5c, OMFP substrate fluorescence; inhibition, % at 6.7 µM; 0.18% of 320,000 active; AID 1987;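 active = inhibition above the campaign's mean inhibition across all tested compounds plus 3 SD, cut at about 9.5% in these data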;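 also: 0% = DMSO only and 100% = 100 µM cantharidin control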
Target sequence (P53041 whole entry, looked up): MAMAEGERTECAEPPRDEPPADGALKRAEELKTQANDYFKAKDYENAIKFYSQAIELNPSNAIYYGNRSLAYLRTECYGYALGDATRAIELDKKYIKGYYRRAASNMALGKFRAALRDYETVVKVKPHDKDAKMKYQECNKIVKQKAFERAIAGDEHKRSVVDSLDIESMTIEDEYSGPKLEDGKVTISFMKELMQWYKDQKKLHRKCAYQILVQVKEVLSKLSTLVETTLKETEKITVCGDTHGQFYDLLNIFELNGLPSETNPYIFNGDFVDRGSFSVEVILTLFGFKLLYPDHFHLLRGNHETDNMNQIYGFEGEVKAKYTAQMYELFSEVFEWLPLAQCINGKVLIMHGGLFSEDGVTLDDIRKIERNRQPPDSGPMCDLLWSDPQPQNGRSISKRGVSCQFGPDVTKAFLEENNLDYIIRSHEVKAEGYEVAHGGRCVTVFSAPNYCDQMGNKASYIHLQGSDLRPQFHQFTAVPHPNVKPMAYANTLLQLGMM
GSTO1 inh: counter-screen for RBBP9 inhibitors: inhibitors of human GSTO1; recombinant GSTO1, activity-based probe fluorescence polarization; inhibition, % at 5.96 µM; 1.1% of 300,000 active; P78417; AID 1974;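 active = inhibition above the campaign mean inhibition plus 3 SD, cut at about 35% in these data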;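 also: 0% = GSTO1-1 with DMSO and 100% = wells lacking GSTO1-1 enzyme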
Target sequence (P78417 whole entry, looked up): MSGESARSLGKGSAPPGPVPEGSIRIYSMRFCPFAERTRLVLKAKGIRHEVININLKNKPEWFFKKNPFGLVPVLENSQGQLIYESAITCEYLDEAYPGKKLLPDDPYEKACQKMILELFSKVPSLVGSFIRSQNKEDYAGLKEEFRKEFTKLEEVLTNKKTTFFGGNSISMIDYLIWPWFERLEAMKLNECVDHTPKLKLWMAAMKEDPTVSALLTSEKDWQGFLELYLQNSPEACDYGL
UCH37 DUB inh: human UCH37 deubiquitinating enzyme inhibition. purified proteasome/UCH37, Ub-AMC cleavage fluorescence. 0.33% of 330,000 active. inhibition, % (no concentration beside the values);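 active = mean inhibition over replicate wells above about 20%, limit read from the data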;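 also: 0% = compound-free wells with enzyme and 100% = wells lacking proteasome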
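Material: Human UCH37 enzyme supplied as purified proteasome complex | Schedule: 30 min preincubation with enzyme, 25 min cleavage at room temperature | Detection: AMC fluorescence 355/460 nm | Measure: % inhibition of Ub-AMC cleavage fluorescence | Controls: Wells without proteasome as full block, compound-free enzyme plus substrate as uninhibited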
Apaf1 inhib: blocks human Apaf-1 apoptosome activity. inhibition, % at 20 µM. reconstituted apoptosome caspase-3 activity, DEVD-Rh110 fluorescence. O14727. 0.71% of 330,000 active; active = inhibition of at least 40% at 20 µM;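 also: plate controls were DMSO wells for no effect and DEVD-CHO caspase inhibitor wells for full effect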
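Assay system – apoptosome proteins · Medium – Hepes buffer, pH 7.5 · Also added – cytochrome c with DEVD-Rh110 · Timing – 30 min compound preincubation, 50 min activation, room temperature · Detection – Rh110 fluorescence, excitation 480 nm, emission 540 nm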
PAD4 inh: inhibitors of human PAD4; Q9UM07; inhibition, % at 6.36 µM; 0.41% of 330,000 active; recombinant PAD4, RCA probe fluorescence polarization;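 active = percent inhibition above a cutoff equal to the mean of all tested compounds plus 3 SD, cut at about 15% in these data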;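 also: 0% = PAD4 with RCA probe and DMSO and 100% = probe without PAD4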
GSTO1 inh conf: confirmation of human GSTO1 inhibitors; recombinant GSTO1, probe fluorescence polarization; shares compounds with GSTO1 inh; AID 2176; 54% of 2,400 active; inhibition, % at 5.96 µM;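 active = inhibition above the primary screen's cutoff, its mean inhibition plus 3 SD, cut at about 35% in these data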;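 also: loss of polarization as inhibitors block binding of rhodamine sulfonate ester activity probe; 0% = GSTO1 with DMSO and 100% = wells lacking GSTO1 enzyme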
GSTO1 recomb ABPP: blocks recombinant human glutathione S-transferase omega 1. shares compounds with GSTO1 inh. recombinant GSTO1, gel ABPP SE-Rh probe fluorescence. inhibition, % at 1 µM. 30% of 130 active. AID 463110;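 active = inhibition of the enzyme GSTO1 above about 75%, limit read from the data; inactive = inhibition below that limit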
* = called active by the depositor; . = no result given.

SMILES | Fh CTSL1 inh | PP5 inh | GSTO1 inh | UCH37 DUB inh | Apaf1 inhib | PAD4 inh | GSTO1 inh conf | others
O=C(O)CC(CCc1ccccc1)OC1OC(CO)C(O)C(O)C1O (configuration not stated) | -4 | 3 | 53* | 0 | -24 | 3 | 13
COc1cc(C=Nn2c(COc3ccccc3)n[nH]c2=S)cc(Br)c1O | . | . | . | 4 | . | . | .
COc1ccc(N(Cc2cc(=O)[nH]c3ccccc23)C(=O)CCl)cc1 | 4 | 2 | 79* | . | -4 | 6 | 95* | GSTO1 recomb ABPP=44
Cc1cccc(NC(=O)CSc2nnc(-c3ccco3)c(-c3ccco3)n2)c1C | 5 | 2 | 42* | . | 24 | -8 | 16
O=C1c2ccccc2C(=O)C2OC12 (configuration not stated) | 3 | 3 | 76* | . | 37 | 5 | 27
C#CCOCCOCCOCCNc1nc(N2CCN(C(=O)CCCCCCCCCCNC(=O)[C@@H](CCSC)n3cc(CCO)nn3)CC2)nc(N2CCN(C(=O)CCCCCCCCCCNC(=O)[C@H](CCSC)n3cc(CCO)nn3)CC2)n1 | 4 | 3 | -20 | 4 | 28 | -2 | .
O=C(CCl)N1CCN(CC(=O)N2CCCC2)CC1 | 5 | 1 | 82* | 6 | 9 | 2 | 81* | GSTO1 recomb ABPP=40
CC(=NNC(=O)c1cc(-c2cccnc2)nc2ccccc12)c1ccccc1O | . | . | . | 2 | . | . | .
C=CCNC(=O)COc1ccc(Br)cc1Cl | -1 | 1 | 66* | 3 | -2 | -1 | 5
C/C(C=NNC(=O)Cc1cc(=O)[nH][nH]1)=C\c1ccccc1 | . | . | . | 0 | . | . | .
Cc1cccc(C)c1NC(=S)NCCc1ccc(O)c(O)c1 | 8 | -1 | 38* | -2 | -16 | -1 | 7
S=C(NN=Cc1ccc(Cl)cc1)N1CCOCC1 | . | . | . | 5 | . | . | .
CCC(=NOC(=O)c1ccc(OC(C)C)cc1)c1ccc(C)cc1 | . | . | . | -2 | . | . | .
COC(=O)CCC(=O)OC1(C)C(=O)C2=CN(c3ccccc3)C(c3ccc(OC)cc3)=CC2=C(Br)C1=O (configuration not stated) | -6 | 2 | 45* | 2 | 23 | -20 | 13
COc1cccc(NC(=O)NC2(C(F)(F)F)Oc3ccccc3O2)c1 | 4 | 7 | 41* | 4 | 8 | 3 | 3
Cc1ccccc1NCC(=O)N=Nc1c(O)[nH]c2ccc([N+](=O)[O-])cc12 | 4 | 1 | 45* | 8 | -16 | -3 | 50*
CCOC(=O)N1CCN(C(=O)C2CCC(CNS(=O)(=O)c3ccccc3)CC2)CC1 (configuration not stated) | -1 | 2 | -1 | -2 | 17 | -4 | .
COc1cc(C=NN2CCOCC2)ccc1OC(=O)c1ccco1 | . | . | . | 0 | . | . | .
CCN(Cc1ccc(OC)c(F)c1)C(=O)CCl | 7 | 2 | 98* | 1 | 4 | -5 | 101* | GSTO1 recomb ABPP=47
COc1ccc(C=NNC(=O)C2(C)NC(C)(C)Cc3ccccc32)cc1 (configuration not stated) | . | . | . | 8 | . | . | .
CNc1ccc(Br)cc(C(=O)/C=C/c2cc(OC)ccc2OC)c1=O | -2 | 3 | 40* | 7 | 27 | -1 | 13
CNCc1ccccc1Sc1cc(O)ccc1O | -6 | -2 | 89* | 4 | 22 | -2 | 55*
CC1CCc2c(sc3nc(C(C)(C)C)nc(N4CCN(C(=O)CCl)CC4)c23)C1 (configuration not stated) | 6 | 3 | 73* | . | 29 | 7 | 74* | GSTO1 recomb ABPP=70
O=C(Cc1ccc(F)cc1)OCC(=O)N1CCN(S(=O)(=O)c2ccc(Cl)cc2)CC1 | -9 | 2 | -4 | 2 | 6 | -3 | .
CC(C)OC(=O)CSc1nnc(-c2cnccn2)n1Cc1ccco1 | -2 | 2 | 0 | 1 | -3 | 3 | .
SMILES | Fh CTSL1 inh | PP5 inh | GSTO1 inh | UCH37 DUB inh | Apaf1 inhib | PAD4 inh | GSTO1 inh conf | others
COc1ccc(CN2C(=O)CSC2=NN=Cc2ccccc2)cc1 | . | . | . | 5 | . | . | .
O=C(CCn1c(=O)oc2cc(Cl)ccc21)Nc1ccc(O)cc1 | 7 | 0 | 7 | 5 | 11 | 0 | .
Cc1ccc(N(NC(=O)C(O)(c2ccccc2)c2ccccc2)C(=O)CCl)cc1 | 81* | 2 | 82* | 4 | 20 | 7 | 92*
Oc1ccc(Br)cc1CNc1cnc2ccccc2c1 | -1 | 5 | -1 | -20 | 11 | -5 | .
NC1=NC(=O)/C(=C\c2ccco2)S1 | 6 | 0 | 41* | 9 | -5 | 2 | 31
O=C1CCC/C(=N/Nc2ccc(Cl)cc2)C1 | -6 | 1 | 40* | . | 11 | -10 | 7
O=C(O)c1ccc(N=Nc2c(O)ccc3ncccc23)cc1 | 7 | 4 | 60* | . | 18 | -8 | 41*
CC(OC(=O)CNC(=O)c1ccc(Cl)c([N+](=O)[O-])c1)C(=O)NC1CCCCC1C (configuration not stated) | . | . | . | -1 | 8 | . | .
Fc1ccccc1-c1csc(=Nc2cccnc2)n1CCCn1ccnc1 | 1 | 2 | 41* | 5 | 20 | -4 | 5
COc1ccc(OC)c2sc(N3CCN(C(=O)c4ccc([N+](=O)[O-])s4)CC3)nc12 | -1 | 3 | 54* | 7 | 21 | -3 | 10
Oc1ccc(/C=N/N=C(c2ccccc2)c2ccccc2)c(O)c1O | 0 | 6 | 54* | . | . | -1 | 3
Oc1ccc(C=NNc2ccc(Cl)nn2)cc1O | . | . | . | 12 | . | . | .
O=C(NN=Cc1ccc(OC(=O)c2ccccc2)cc1)c1cccc(O)c1 | . | . | . | -2 | . | . | .
CC(=NNC(=S)NCc1ccccc1)c1ccco1 | . | . | . | 0 | . | . | .
CC(NC(=O)COC(=O)c1cc(NS(=O)(=O)c2ccc(Cl)c([N+](=O)[O-])c2)ccc1O)C1CC2CCC1C2 (configuration not stated) | 2 | 4 | 46* | 7 | 13 | 1 | 40*
C=CCn1c(SCC(=O)NC2CCCC2)nnc1-c1ccccn1 | -4 | -1 | 2 | 2 | 0 | -3 | .
Cc1cc(C)n(-c2cc(O)c(-n3nc(C)cc3C)cc2O)n1 | -1 | 2 | 47* | -4 | -1 | -6 | 3
O=C(CNc1ccc2ccccc2c1)NN=Cc1ccc([N+](=O)[O-])o1 | . | . | . | 3 | . | . | .

Screens (PubChem BioAssay)
